{"data": "Experimental data of several laboratories", "note": "Compare with care: the assays were run in different laboratories."}
{"SMILES": "Cc1ccc(C(=O)N(CCCN)[C@@H](c2oc3cc(Cl)ccc3c(=O)c2Cc2ccccc2)C(C)C)cc1", "system": "human, plasma", "setting": "intravenous, 6 mg/m², single dose, patients, infusion", "AUC": "8150 ng·h/mL"}
{"SMILES": "CCOc1ccc(Cc2cc([C@@H]3O[C@H](CO)[C@@H](O)[C@H](O)[C@H]3O)ccc2Cl)cc1", "system": "human, plasma", "setting": "oral, 10 mg, multiple doses, steady state", "AUC": "493 ng·h/mL"}
{"SMILES": "OC[C@H]1O[C@@H](c2ccc(Cl)c(Cc3ccc(O[C@H]4CCOC4)cc3)c2)[C@H](O)[C@@H](O)[C@@H]1O", "system": "male human, plasma", "setting": "oral, 25 mg, multiple doses, once daily, steady state, healthy volunteers", "AUC": "3960 ng·h/mL"}
{"SMILES": "C[C@@H](c1ccc2nccn2c1)n1nnc2ncc(-c3cnn(C)c3)nc21", "system": "human, plasma", "setting": "oral, 200 mg", "AUC": "4010 ng·h/mL"}
{"SMILES": "CS(=O)(=O)CCC#N", "system": "human, plasma", "setting": "oral, 1000 mg, multiple doses, once daily", "AUC": "723000 ng·h/mL"}
{"SMILES": "COc1cc(C(=O)NC2CCN(C)CC2)c(F)cc1Nc1ncc(C(F)(F)F)c(Oc2cccc3c2C(=O)N(C)C3)n1", "system": "human, plasma", "setting": "oral, 50 mg, multiple doses, once daily, steady state, patients", "AUC": "4.89 µM·h"}
{"SMILES": "COc1cc(C(=O)NC2CCN(C)CC2)c(F)cc1Nc1ncc(C(F)(F)F)c(Oc2cccc3c2C(=O)N(C)C3)n1", "system": "human, plasma", "setting": "oral, 200 mg, multiple doses, once daily, steady state, patients", "AUC": "43.7 µM·h"}
{"SMILES": "NS(=O)(=O)NCCNc1nonc1C(=NO)Nc1ccc(F)c(Br)c1", "system": "human, plasma", "setting": "oral, 600 mg, multiple doses, twice daily, steady state, patients", "AUC": "22.9 µM·h"}
{"SMILES": "Cn1c(=O)oc2ccc(-c3ccc(C[C@@H](C#N)NC(=O)[C@@H]4CNCCCO4)cc3)cc21", "system": "male human, plasma", "setting": "oral, 65 mg, single dose, healthy volunteers", "AUC": "24.7 µM·h"}
{"SMILES": "CC(C)(C)OC[C@@H]1C(=O)NCCN1C(=O)C[C@H](N)Cc1cc(F)c(F)cc1F", "system": "male human, plasma", "setting": "oral, 5 mg, multiple doses, steady state", "AUC": "91.4 ng·h/mL"}
{"SMILES": "CS(=O)(=O)CCNCc1ccc(-c2ccc3ncnc(Nc4ccc(OCc5cccc(F)c5)c(Cl)c4)c3c2)o1", "system": "human, serum", "setting": "oral, 1250 mg, single dose, fed", "AUC": "27300 ng·h/mL"}
